The nature of test [1]: SK-BR-3 cell growth inhibitors, pilot screen, 24 h, human (AID 572;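 active = viability at or below 10% of carrier control in both of two separate runs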;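 also: compound exposure lasted between 18 and 24 h rather than exactly 24 h; 100% = carrier-treated control wells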). The following applies: SK-BR-3 viability, CellTiter-Glo luminescence, at 10 µM, stronger effect = lower value. (ATP-based viability assays read luminescence as a measure of living cells.)
Test [2] in a line: HUVEC growth inhibition – cell-based, human, primary screen (AID 575;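 active = viability at or below 30% in both replicate assays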;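 also: 100% = median of untreated cell wells with 0.1% DMSO on each plate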). Conditions: HUVEC proliferation, CellTiter-Glo luminescence, 72 h; at 10 µM; stronger effect = lower value. The essentials: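 System – primary HUVEC, no more than 12 passages · Medium – Low-serum (2% FBS) EBM, supplemented · Times – 72 h exposure, 37 °C, 5% CO2, 30 min RT equilibration · Measured by – luminescent ATP assay · Read-out – % viability relative to median vehicle-well signal on each plate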

Test [3] is described as follows: growth inhibitors of H69AR lung tumor, primary screen, human, duplicate replicates (AID 580;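 active = viability at or under a set limit in both replicates, limit being median viability minus 3 SD, cut at about 48% in these data, passing the limit was not always enough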;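 also: 100% = mean luminescence of untreated wells and 0% = no signal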). Conditions: H69AR lung tumor cells viability, ATP luminescence, 72 h; at 10 µM; stronger effect = lower value.
Test [4] can be described thus: reversal of MRP1-mediated doxorubicin resistance, pilot screen, H69AR cells, doxorubicin co-treatment (AID 601). The following applies: CellTiter-Glo, 72 h, at 10 µM; for differential viability (reversal): stronger effect = higher value.
Test [5] in a line: 384-well plate pilot, post-Golgi transport modulator project, inhibition of yeast transport mutant growth (AID 636; in the data active = inhibition above about 31%). Conditions: absorbance 615 nm, about 18 h, stronger effect = higher value.
Test [6] can be described thus: growth suppression of yeast trafficking mutant, preliminary HTS, modulators of trafficking downstream of Golgi apparatus project, 1536-format plate, OD 615 nm (AID 637; in the data active = inhibition above about 30%). Conditions: yeast transport mutant growth, absorbance 615 nm, 18 h; stronger effect = higher value.
[7] abbreviates: H69AR cells + 2 uM doxorubicin, measured here: viability with 2 uM doxorubicin, stronger effect = lower value.
[8] abbreviates: H69AR cells, compound alone cytotoxicity.

The source made the active and inactive calls.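 The calls were made as follows, unless noted: active = viability loss from added drug above about 55%, and viability with drug at most 40%, in both replicates (limit read from the data, passing the limit was not always enough); inconclusive = both conditions met in only one replicate; inactive = neither replicate meets both conditions.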

What is called viability is a read-out of living cells in per cent, often relative to untreated cells. The term inhibition denotes the change of the read-out against control, counted positive when it falls.

For `O=S(=O)(NC1CCCCC1NS(=O)(=O)c1ccc(F)cc1)c1ccc(F)cc1` (centres undefined), the viability is 106% (inactive) in test [1]; 91.2% (inactive) in test [2]; 94.1% (inactive) in test [3]; 95.8% in test [4] (setting [7]); 94.1% in test [4] (setting [8]). Also, the differential viability (reversal) in test [4] (H69AR cells + 2 uM doxorubicin) is -1.67% (inactive). For the same compound, the inhibition was -4.68% (inactive) in test [5] and 6.07% (inactive) in test [6].
Take `Oc1c(I)cc(I)c2cccnc12`: the viability is 61% (inactive) in test [1]; 71.3% (inactive) in test [2]; 84.6% (inactive) in test [3]; 90.9% in test [4] (setting [7]); 84.6% in test [4] (setting [8]). The differential viability (reversal) in test [4] (H69AR cells + 2 uM doxorubicin) is -6.25% (inactive). Also, the inhibition in test [5] is -2.73% (inactive); in test [6] it was 1% (inactive).
Regarding `COC(=O)c1[nH]c(C)c(/C(O)=C2\C(=O)C(=O)N(CCN3CCOCC3)C2c2cccs2)c1C` (centres undefined), the viability in test [1] was 105% (inactive); in test [2] it was 76.5% (inactive); in test [3], 17.3% (active); in test [4] (setting [7]), 71.8%; in test [4] (setting [8]), 17.3%. In addition, the differential viability (reversal) in test [4] (H69AR cells + 2 uM doxorubicin) is -54.5% (inactive). Also, the values for the inhibition in test [5] and in test [6] were -2.3% (inactive) and 13.1% (inactive), respectively.
In the case of `CC(C)C(=O)N1CCN(c2nc(-c3ccccc3)c3c(c2C#N)CCCC3)CC1`, the viability in test [1] was 103% (inactive); in test [2], 74.5% (inactive); in test [3] it was 89.2% (inactive); in test [4] (setting [7]), 77.7%; in test [4] (setting [8]), 89.2%. For the same compound, the differential viability (reversal) in test [4] (H69AR cells + 2 uM doxorubicin) was 11.5% (inactive). The inhibition in test [5] is 8.51% (inactive); in test [6], 5.09% (inactive).
`COCCN(Cc1cc2cccc(C)c2[nH]c1=O)C(=O)c1ccccc1`: the viability in test [1] was 95% (inactive); in test [2], 118% (inactive); in test [3], 102% (inactive); in test [4] (setting [7]), 94.1%; in test [4] (setting [8]), 102%. The differential viability (reversal) in test [4] (H69AR cells + 2 uM doxorubicin) is 7.6% (inactive). The inhibition is -0.95% (inactive) in test [5] and 1.09% (inactive) in test [6].
In the case of `CN(CC(=O)N1CCCc2c1c(=O)oc1ccc(O)cc21)Cc1ccccc1`, the viability in test [1] was 95% (inactive); in test [2] it was 87.6% (inactive); in test [3] it was 90% (inactive); in test [4] (setting [7]) it was 93.3%; in test [4] (setting [8]) it was 90%. Also, the differential viability (reversal) in test [4] (H69AR cells + 2 uM doxorubicin) is -3.29% (inactive). The inhibition in test [5] was -7.3% (inactive); in test [6], 0.36% (inactive).
For `COc1ccc(C(=O)NC(=O)CSc2nnc(-c3ccco3)n2-c2ccccc2)cc1`, the viability in test [1] was 90% (inactive); in test [2], 109% (inactive); in test [3] it was 105% (inactive); in test [4] (setting [7]), 88.7%; in test [4] (setting [8]), 105%. The differential viability (reversal) in test [4] (H69AR cells + 2 uM doxorubicin) was 16.3% (inactive). In addition, the inhibition in test [5] is -7.3% (inactive); in test [6], -0.55% (inactive).
For `c1cc2c(cc1C1CCCN1)OCCCO2` (centres undefined), the viability in test [1] was 103% (inactive); in test [2] it was 113% (inactive); in test [3], 91.6% (inactive); in test [4] (setting [7]), 99.5%; in test [4] (setting [8]) it was 91.6%. Also, the differential viability (reversal) in test [4] (H69AR cells + 2 uM doxorubicin) was -7.94% (inactive). The figures for the inhibition in test [5] and in test [6] were -5.21% (inactive) and 2% (inactive), respectively.
Take `O=C(O)/C=C/c1ccc(O)c(O)c1`: the viability in test [1] is 94% (inactive); in test [2], 69% (inactive); in test [3], 97.9% (inactive); in test [4] (setting [7]) it was 92.5%; in test [4] (setting [8]) it was 97.9%. In addition, the differential viability (reversal) in test [4] (H69AR cells + 2 uM doxorubicin) was 5.39% (inactive). Besides, the results for the inhibition in test [5] and in test [6] were -0.39% (inactive) and 1% (inactive), respectively.
For the compound `CCCCSc1nnc([C@H](C)NC(=O)OC(C)(C)C)o1`, the viability is 97% (inactive) in test [1]; 102% (inactive) in test [2]; 90.3% (inactive) in test [3]; 101% in test [4] (setting [7]); 90.3% in test [4] (setting [8]). The differential viability (reversal) in test [4] (H69AR cells + 2 uM doxorubicin) was -10.7% (inactive). Moreover, the inhibition is 0.14% (inactive) in test [5] and 22.6% (inactive) in test [6].
With `Cc1ccc(N(CC(O)CN2CCCC2)S(=O)(=O)c2ccc(C)cc2)cc1` (centres undefined), the viability is 132% (inactive) in test [1]; 103% (inactive) in test [2]; 86.9% (inactive) in test [3]; 88.2% in test [4] (setting [7]); 86.9% in test [4] (setting [8]). For the same compound, in test [4] (H69AR cells + 2 uM doxorubicin), the differential viability (reversal) was -1.29% (inactive). Further, the figures for the inhibition in test [5] and in test [6] were -5.21% (inactive) and -1.94% (inactive), respectively.
Regarding `CCc1ccc(NC(=O)CS(=O)CC(=O)NC(C)CCc2ccco2)cc1` (centres undefined), the viability in test [1] is 120% (inactive); in test [2] it was 93.1% (inactive); in test [3], 106% (inactive); in test [4] (setting [7]), 94.3%; in test [4] (setting [8]), 106%. Besides, the differential viability (reversal) in test [4] (H69AR cells + 2 uM doxorubicin) was 11.5% (inactive). Moreover, the inhibition in test [5] was -1.56% (inactive); in test [6], -4.59% (inactive).
Take `CCOc1cc2[nH]c(=O)n(CCC(=O)NCCc3ccc(OC)c(OC)c3)c(=O)c2cc1OCC`: the viability in test [1] was 103% (inactive); in test [2], 75.4% (inactive); in test [3] it was 96.8% (inactive); in test [4] (setting [7]), 79.7%; in test [4] (setting [8]) it was 96.8%. Besides, in test [4] (H69AR cells + 2 uM doxorubicin), the differential viability (reversal) is 17.1% (inactive). Also, the inhibition is -3.38% (inactive) in test [5] and -0.98% (inactive) in test [6].

The record behind these values is PubChem BioAssay.
